# A selection: hits, their analogues and other compounds. The true share with any hit is near 2.6%.
# SENP8 block-1 = inhibitors of human SENP8 protease. Q96LD8. purified SENP8, Z-RLRGG-aminoluciferin cleavage, luminescence. inhibition, % at 10 µM. actives 1.2% (n = 330,000). AID 2540; in the data active means inhibition above about 50%
# SENP7 block = blocks the human protease SENP7. AID 434973. inhibition, % at 5 µM. actives 1.5% (n = 330,000). Q9BQF6. recombinant SENP7, Z-RLRGG-aminoluciferin luminescence, 40 min;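 active means inhibition above about 50% at the single test dose, limit read from the data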;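 further: plate controls were DMSO with enzyme for no effect and no enzyme buffer wells for full effect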
# Target sequence (Q9BQF6 706-1050 limits assumed): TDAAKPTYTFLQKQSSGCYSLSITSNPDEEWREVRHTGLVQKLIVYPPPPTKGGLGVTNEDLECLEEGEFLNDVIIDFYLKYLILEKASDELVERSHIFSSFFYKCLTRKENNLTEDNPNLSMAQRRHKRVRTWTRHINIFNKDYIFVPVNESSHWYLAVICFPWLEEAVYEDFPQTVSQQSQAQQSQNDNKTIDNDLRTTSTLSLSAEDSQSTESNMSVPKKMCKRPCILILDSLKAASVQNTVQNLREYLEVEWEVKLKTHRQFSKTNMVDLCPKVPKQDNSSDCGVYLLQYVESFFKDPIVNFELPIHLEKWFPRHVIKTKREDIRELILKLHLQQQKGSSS
# Platelet DG rel = modulates dense granule release in human platelets; human platelet-rich plasma, SFLLRN dense granule ATP release, luminescence; inhibition, %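 (compounds screened at 7.5 µM in platelet-rich plasma)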; actives 0.22% (n = 300,000); AID 1663;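 active means mean replicate score, as percent of positive control, at or above 50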
# SENP6 inh = blocks the human protease SENP6. Recombinant SENP6 catalytic domain, aminoluciferin luminescence. Q9GZR1. actives 1.8% (n = 330,000). inhibition, % at 10 µM;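 active means inhibition above about 50% at the single tested dose, limit read from the data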;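 further: plate controls were DMSO wells with enzyme for no effect and DMSO wells lacking enzyme for full effect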
# SENP1 inh = inhibitors of human SENP1 SUMO protease catalytic domain; recombinant SENP1 catalytic domain, CyPet-SUMO1-YPet FRET cleavage; inhibition, % at 10 µM; actives 0.21% (n = 360,000);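 active means inhibition at least 30% at 10 µM, raw YFP signal under a set limit, fluorescence ratio 0.5 to 1.5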;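 further: 0% = enzyme with DMSO and 100% = no enzyme wells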
# Target sequence (Q9P0U3 419-644 limits assumed): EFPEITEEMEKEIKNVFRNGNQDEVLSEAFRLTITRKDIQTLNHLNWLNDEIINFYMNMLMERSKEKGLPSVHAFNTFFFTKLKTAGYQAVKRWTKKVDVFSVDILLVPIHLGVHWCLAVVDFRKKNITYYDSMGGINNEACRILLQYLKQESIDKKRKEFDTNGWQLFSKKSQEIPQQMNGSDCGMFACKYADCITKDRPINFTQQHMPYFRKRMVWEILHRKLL
#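 Material – human SENP1 catalytic domain · Input – SENP1 enzyme, 20 pM final · Compound dosing – single concentration of 10 µM compound, 0.5% DMSO final · Timing – enzyme reaction for 50 min at room temperature, dark · Measured by – FRET fluorescence in CFP and YFP emission channels · Control set – no-enzyme wells low, DMSO-plus-enzyme wells high control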
# SENP8 block-2 = blocks human SENP8 cleavage of Nedd8 substrate. actives 0.64% (n = 360,000). recombinant SENP8, Nedd8 substrate fluorescence. Q96LD8. AID 602440. inhibition, % at 20 µM; in the data active means inhibition mostly above about 40%, no sharp cut-off; inactive means mostly below about 27%
# SENP8 confirm = human SENP8 inhibition, confirmed; AID 488912; actives 40% (n = 6,200); inhibition, % at 12.5 µM; shares compounds with SENP7 block; Recombinant SENP8, Z-RLRGG-aminoluciferin luminescence, 60 min;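 active means mean inhibition across replicates above about 50%, limit read from the data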
# SENP6 confirm = confirmation of human SENP6 protease inhibitors; inhibition, % at 12.5 µM; AID 488915; actives 58% (n = 6,200); recombinant SENP6, Z-RLRGG-aminoluciferin luminescence; shares compounds with SENP7 block
# SENP7 conf = confirmation of human SENP7 protease inhibitors; shares compounds with SENP7 block; recombinant SENP7, Z-RLRGG-aminoluciferin luminescence, 40 min; inhibition, % at 12.5 µM; actives 69% (n = 6,200)
# Casp3 select = inhibits human caspase-3 in SENP selectivity test; shares compounds with SENP7 block; purified caspase-3, Z-DEVD-aminoluciferin luminescence, 60 min; inhibition, % at 12.5 µM; actives 60% (n = 6,200); AID 488918;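 active means mean inhibition above about 50%, limit read from the data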;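 further: plate controls were enzyme with DMSO for no effect and wells without caspase-3 for full effect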
# Luc interf = luminescence interference (SENP counter-screen) | shares compounds with SENP7 block | Pre-incubated SENP8/Z-RLRGG-aminoluciferin, luciferase luminescence interference | inhibition, % at 12.5 µM | actives 39% (n = 6,200) | AID 488919;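 active means mean inhibition above about 50% when retested at one dose, limit read from the data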;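 further: plate controls were DMSO wells with completed reaction for no effect and substrate without enzyme for full effect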
# The depositor's hits bear a star; i = inactive; . = not tested or not shown.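 How the source made its calls, unless noted: active means mean inhibition above about 50% in the one-dose retest (limit read from the data); inactive means the rest.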
SMILES,SENP8 block-1,SENP7 block,Platelet DG rel,SENP6 inh,SENP1 inh,SENP8 block-2,SENP8 confirm,SENP6 confirm,SENP7 conf,Casp3 select,Luc interf
Cc1ccc(OCc2nc(-c3ccccn3)no2)cc1,23,60*,5,40,3,3,43,45,80*,71*,44
O=c1[nH]c(Nc2ccccc2)cc2ccccc12,96*,94*,3,89*,12,-414,55*,80*,59*,25,18
CCOc1ccc2nc(NC(=O)c3cccnc3)sc2c1,71*,86*,22,84*,-1,-133,12,20,41,40,6
O=C1/C(=C\c2cccs2)Sc2ccc3ccccc3c21,88*,98*,14,92*,4,10,9,50*,80*,78*,2
O=C(Nc1ccc(N2CCOCC2)cc1)c1cc2ccccc2o1,38,48,8,70*,1,17,12,45,82*,69*,17
Cc1csc(NC(=O)c2ccc3nc[nH]c3c2)n1,69*,78*,-1,82*,2,1,12,75*,95*,88*,74*
O=S(=O)(Nc1ccc(-c2ccc(N3CCOCC3)nn2)cc1)c1ccc(Cl)c(Cl)c1,-1,-1,50*,-2,0,-38,.,.,.,.,.
Cc1nc(C(F)(F)F)c(C(=O)NC(=O)Nc2ccc(OC(F)(F)F)cc2)s1,-4,3,1,9,1,19,.,.,.,.,.
CCc1cc2c(=O)c(-c3ccc4c(c3)OCCO4)coc2cc1OC(=O)c1ccco1,1,73*,12,25,-5,-7,-11,-5,0,18,5
CCOC(=O)C1=NN(c2ccccc2)C(=O)/C1=C\c1ccc(N(C)C)cc1,-10,-3,-1,-7,1,5,.,.,.,.,.
COc1ccc(S(=O)(=O)NCc2cccnc2)cc1C,-5,-3,-1,-20,-1,19,.,.,.,.,.
COCCNC(=S)N(C)[C@H]1C[C@H]2c3cc(N4CCN(C)CC4)ccc3CCN2C(=O)[C@H]1[C@H](C)O,.,.,.,.,0,-6,.,.,.,.,.
N#Cc1c(C(F)(F)F)cc(-c2cccc(Cl)c2)[nH]c1=O,78*,4,-8,74*,-144,-268,91*,91*,96*,74*,89*
Cc1ccc(SCC(=O)Nc2ccccc2N2CCOCC2)cc1,-8,-17,-7,0,0,0,.,.,.,.,.
O=C(NC(=S)Nc1ccc(C(=O)N2CCOCC2)cc1)c1ccc([N+](=O)[O-])cc1,-2,5,6,3,1,6,.,.,.,.,.
N/C(=N\OC(=O)c1ccc(Cl)cc1)c1ccccn1,97*,99*,52*,94*,4,8,88*,99*,103*,98*,79*
Cc1ccc(N2C(=O)N(CC(=O)c3cc(C)ccc3C)C(=O)C2C)cc1 (stereo not given),9,-1,-13,0,3,11,.,.,.,.,.
COc1cccc2cc(C(=O)c3ccccc3)oc12,61*,62*,3,73*,1,6,-8,60*,84*,61*,64*
COC(=O)c1ccccc1N=Nc1c(C)n[nH]c1C,-9,-11,-1,-6,3,19,.,.,.,.,.
CCOC(=O)c1sc(NC(=O)CCc2ccccc2)nc1C,-9,8,17,-22,-1,18,.,.,.,.,.
COc1cc(NC(=O)[C@@H]2CCCN(S(=O)(=O)c3cccc4cccnc34)C2)cc(OC)c1OC,0,8,.,-6,2,4,.,.,.,.,.
C=CCn1cccc(C(=O)Nc2ccc(OC)c(OC)c2)c1=O,9,4,-5,-10,1,6,.,.,.,.,.
O=C(O)c1csc(-c2cccs2)n1,57*,-4,0,-8,2,-8,2,2,2,-2,-1
CCN(CC)c1ccc(NC(=O)c2cc3c(OC)cccc3[nH]2)cc1,-4,1,-9,-7,-26,-16,.,.,.,.,.
COc1ccc(/C=C/C(=O)c2ccccc2O)cc1,64*,67*,6,81*,1,11,88*,84*,84*,35,46
SMILES,SENP8 block-1,SENP7 block,Platelet DG rel,SENP6 inh,SENP1 inh,SENP8 block-2,SENP8 confirm,SENP6 confirm,SENP7 conf,Casp3 select,Luc interf
COc1ccc(-n2nc3cc(C)c(N)c(Br)c3n2)cc1,40,44,30,63*,-5,-482,12,38,53*,6,7
COc1cccc(NC(=O)c2ccc(NC(=O)C(C)(C)C)cc2)c1,37,72*,25,73*,1,27,71*,66*,86*,82*,70*
Cc1ccc(C(=O)Nc2ccc3c(c2)OCO3)cc1S(=O)(=O)N1CCCC1,-9,-10,0,-20,1,21,.,.,.,.,.
Cc1ccc(-c2nc(-c3ccccc3)no2)cc1,96*,98*,19,63*,-1,6,78*,86*,95*,91*,50*
Cc1cccc(NC(=O)CNC(=O)c2ccc3nc[nH]c3c2)c1C,-5,-8,-16,-13,-4,4,.,.,.,.,.
CC1CCN(c2ccc(-c3cccc(NC(=O)c4ccco4)c3)nn2)CC1,59*,74*,5,79*,0,-17,66*,69*,88*,66*,38
CC(=O)Nc1ccc(NC(=O)Nc2ccccc2C)cc1,-2,16,22,15,2,27,.,.,.,.,.
COC(=O)N/C(C)=C1/NC(=O)c2ccccc2C(c2ccccc2)N1 (stereo not given),1,7,8,3,0,9,.,.,.,.,.
CC1CCc2nn(CC(=O)Nc3ccc(F)cc3F)cc2C1 (stereo not given),2,-4,5,-5,1,-2,.,.,.,.,.
Fc1ccccc1CSc1nc2ccccc2[nH]1,79*,85*,-9,83*,2,16,86*,85*,96*,83*,86*
O=C(O)C(Oc1ccc2cc(-c3ccc(Cl)cc3)c(=O)oc2c1)c1ccccc1 (stereo not given),46,30,-2,77*,-134,i,74*,75*,63*,44,14
